Measured values: ChEMBL document CHEMBL1127555, “Novel (4-phenylpiperidinyl)- and (4-phenylpiperazinyl)alkyl-spaced esters of 1-phenylcyclopentanecarboxylic acids as potent sigma-selective compounds” (J Med Chem, 1994)

Tests used:
D(1A) dopamine receptor [1] = molecular target: T1, D(1A) dopamine receptor (Rattus norvegicus, UniProt P18901); assay: Binding affinity was measured against dopamine receptor D1 in rat using [3H]SCH-23390 as radioligand
D(2) dopamine receptor [2] = molecular target: T2, D(2) dopamine receptor (Rattus norvegicus, UniProt P61169); assay: Binding affinity was measured against dopamine (D2) receptor in rat using [3H]spiperone as radioligand
T2 sequence (P61169 whole entry): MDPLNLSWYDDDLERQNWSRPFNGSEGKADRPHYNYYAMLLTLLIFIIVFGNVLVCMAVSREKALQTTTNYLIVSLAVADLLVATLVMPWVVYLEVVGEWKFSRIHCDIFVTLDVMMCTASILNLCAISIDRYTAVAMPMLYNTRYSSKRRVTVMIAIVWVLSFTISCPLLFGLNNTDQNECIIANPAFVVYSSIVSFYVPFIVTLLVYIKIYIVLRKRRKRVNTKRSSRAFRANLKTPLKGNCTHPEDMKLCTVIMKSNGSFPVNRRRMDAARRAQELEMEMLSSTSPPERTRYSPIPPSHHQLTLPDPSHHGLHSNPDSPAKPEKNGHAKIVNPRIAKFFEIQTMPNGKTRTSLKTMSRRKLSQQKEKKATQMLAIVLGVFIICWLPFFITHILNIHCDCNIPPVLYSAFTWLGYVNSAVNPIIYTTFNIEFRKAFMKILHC

[3] = molecular target: T3, Glutamate NMDA receptor (Rattus norvegicus) (UniProt P35439+Q00959+Q00960+Q00961+Q62645+Q8VHN2+Q9R1M7); assay: Binding affinity was measured against N-methyl-D-aspartate (NMDA) receptor in rat using [3H]CGS-19,755 as radioligand at 10 uM
[4] = molecular target: T3, Glutamate NMDA receptor (Rattus norvegicus); assay: Binding affinity was measured against phencyclidine (PCP) receptor in rat using [3H]-TCP as radioligand at 10 uM
Sigma 2 receptor [5] = assay: Affinity at sigma-2 site by inhibition of [3H]1,3-di(2-tolyl)guanidine (DTG) binding in guinea pig brain.; design: species or system Cavia porcellus
Method in brief: (§1)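 Final [3H]DTG 4 nM with varied test concentrations. Incubation 25 °C for 90 min. PEI-soaked GF/B filtration, scintillation counting. Ki from EBDA/LIGAND, at least three determinations in triplicate.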

Sigma 2 receptor [6] = assay: The compound was evaluated for affinity at sigma-2 site by inhibition of [3H]1,3-di(2-tolyl)guanidine (DTG) binding in guinea pig brain; design: species or system Cavia porcellus; method in brief: as §1
[7] = Binding affinity for sigma-1 site over dopamine receptor D1 in rat using [3H]SCH-23390 as radioligand
D(2) dopamine receptor [8] = molecular target: T2, D(2) dopamine receptor; assay: Iodo derivative shows a potent sigma binding ligand, had some affinity for D2 site in rat
[9] = molecular target: Opioid receptor (Rattus norvegicus) (UniProt P33533+P34975+P33535); assay: Binding affinity was measured as selectivity for sigma-1 site over opioid receptor in rat using [3H]naloxone as radioligand at 10 uM
Sequence of Opioid receptor (Rattus norvegicus) (P33533 whole entry, looked up): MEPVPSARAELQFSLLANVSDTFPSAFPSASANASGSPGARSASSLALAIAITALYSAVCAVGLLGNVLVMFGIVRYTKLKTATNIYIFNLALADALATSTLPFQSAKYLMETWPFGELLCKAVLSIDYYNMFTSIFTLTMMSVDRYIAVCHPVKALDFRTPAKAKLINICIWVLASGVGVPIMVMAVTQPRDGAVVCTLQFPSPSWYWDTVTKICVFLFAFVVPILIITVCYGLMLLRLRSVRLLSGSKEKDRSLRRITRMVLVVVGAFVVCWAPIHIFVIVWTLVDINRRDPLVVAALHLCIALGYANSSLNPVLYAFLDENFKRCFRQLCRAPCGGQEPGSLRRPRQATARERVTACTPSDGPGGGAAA
Sequence of Opioid receptor (Rattus norvegicus) (P33535 whole entry, looked up): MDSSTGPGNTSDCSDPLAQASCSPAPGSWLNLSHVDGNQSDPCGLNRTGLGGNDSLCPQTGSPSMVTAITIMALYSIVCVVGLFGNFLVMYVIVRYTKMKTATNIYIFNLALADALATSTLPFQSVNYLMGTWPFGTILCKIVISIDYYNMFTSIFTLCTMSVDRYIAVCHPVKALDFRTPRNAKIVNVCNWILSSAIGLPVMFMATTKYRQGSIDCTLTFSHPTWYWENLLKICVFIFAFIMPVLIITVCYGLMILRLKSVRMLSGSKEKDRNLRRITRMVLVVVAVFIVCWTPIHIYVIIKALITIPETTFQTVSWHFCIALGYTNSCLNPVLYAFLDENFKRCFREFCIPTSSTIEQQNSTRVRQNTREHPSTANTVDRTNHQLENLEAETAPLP
Sequence of Opioid receptor (Rattus norvegicus) (P34975 whole entry, looked up): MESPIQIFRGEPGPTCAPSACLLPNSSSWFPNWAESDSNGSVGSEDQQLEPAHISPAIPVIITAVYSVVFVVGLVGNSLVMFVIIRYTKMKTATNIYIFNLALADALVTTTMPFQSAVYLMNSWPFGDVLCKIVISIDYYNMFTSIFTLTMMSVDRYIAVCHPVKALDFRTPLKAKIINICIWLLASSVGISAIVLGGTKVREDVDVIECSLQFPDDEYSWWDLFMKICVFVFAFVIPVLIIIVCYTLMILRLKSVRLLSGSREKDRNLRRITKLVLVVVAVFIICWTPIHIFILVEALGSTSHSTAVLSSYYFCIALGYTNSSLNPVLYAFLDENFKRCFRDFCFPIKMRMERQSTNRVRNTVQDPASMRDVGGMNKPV

[10] = molecular target: T3, Glutamate NMDA receptor (Rattus norvegicus); assay: Binding affinity was measured as selectivity for sigma-1 site over phencyclidine (PCP) receptor in rat using [3H]TCP as radioligand at 10 uM
[11] = Binding affinity for sigma-1 site over dopamine (D2) receptor in rat using [3H]spiperone as radioligand
[12] = molecular target: T3, Glutamate NMDA receptor (Rattus norvegicus); assay: Binding affinity was measured as selectivity for sigma-1 site over N-methyl-D-aspartate (NMDA) receptor in rat using [3H]CGS-19,755 as radioligand at 10 uM
[13] = molecular target: T4, Muscarinic acetylcholine receptor M2 (Rattus norvegicus) (UniProt P10980); assay: (§2) Binding affinity was measured as selectivity for sigma 1 site over muscarinic (M2) receptor at 10 uM in rat using [3H]QN as radioligand
T4 sequence (whole entry): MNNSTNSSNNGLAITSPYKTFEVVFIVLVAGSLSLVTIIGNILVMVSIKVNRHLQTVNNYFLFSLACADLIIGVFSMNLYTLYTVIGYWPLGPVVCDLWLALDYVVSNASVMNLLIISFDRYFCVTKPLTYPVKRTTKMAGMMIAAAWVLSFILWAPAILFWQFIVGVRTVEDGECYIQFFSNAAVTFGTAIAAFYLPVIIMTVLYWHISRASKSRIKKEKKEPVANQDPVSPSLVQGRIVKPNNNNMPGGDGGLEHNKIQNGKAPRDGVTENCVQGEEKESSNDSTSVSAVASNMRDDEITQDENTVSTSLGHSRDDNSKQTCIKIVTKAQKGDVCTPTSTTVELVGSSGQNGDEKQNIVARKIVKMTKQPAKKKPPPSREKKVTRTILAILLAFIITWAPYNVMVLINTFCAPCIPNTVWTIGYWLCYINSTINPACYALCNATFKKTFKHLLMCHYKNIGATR
Method in brief: (§3)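 Muscarinic binding, M1 in rat cortex with [3H]pirenzepine 0.5 nM and M2 in rat heart with [3H]QNB 0.05 nM.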

[14] = molecular target: T5, Muscarinic acetylcholine receptor M1 (Rattus norvegicus, UniProt P08482); assay: Binding affinity was measured as selectivity for sigma-1 site over muscarinic (M1) receptor in rat
T5 sequence (P08482 whole entry): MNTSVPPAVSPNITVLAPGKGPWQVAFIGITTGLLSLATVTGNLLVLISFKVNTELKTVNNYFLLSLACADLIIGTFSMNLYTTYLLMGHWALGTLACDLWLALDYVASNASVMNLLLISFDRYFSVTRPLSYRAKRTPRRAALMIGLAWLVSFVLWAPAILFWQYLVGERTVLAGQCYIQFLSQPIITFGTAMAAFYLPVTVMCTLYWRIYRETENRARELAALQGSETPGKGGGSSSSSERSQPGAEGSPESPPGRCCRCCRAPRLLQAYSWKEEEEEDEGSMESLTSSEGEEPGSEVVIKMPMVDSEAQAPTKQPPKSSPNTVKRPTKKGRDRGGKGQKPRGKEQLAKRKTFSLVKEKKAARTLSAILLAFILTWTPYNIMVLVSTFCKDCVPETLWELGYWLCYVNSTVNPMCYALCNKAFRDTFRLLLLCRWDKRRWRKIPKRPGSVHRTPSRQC

[15] = molecular target: T6, Muscarinic acetylcholine receptor M2 (Rattus norvegicus, UniProt P10980); assay: as §2; method in brief: as §3
T6 sequence (P10980 whole entry): T4 sequence (whole entry)

D(1A) dopamine receptor [16] = molecular target: T1, D(1A) dopamine receptor; assay: The nitro derivative RLH-033 shows significant selectivity for the [3H]-(=)-PENT site over […] in rat using [3H]SCH-23390 as radioligand
[17] = molecular target: T5, Muscarinic acetylcholine receptor M1; assay: Binding affinity was measured as selectivity for sigma-1 site over muscarinic (M1) receptor in rat using [3H]pirenzepine as radioligand
[18] = molecular target: T5, Muscarinic acetylcholine receptor M1; assay: The nitro derivative RLH-033 shows significant selectivity for the [3H]-(=)-PENT site over muscarinic 1 in rat using [3H]pirenzepine as radioligand
[19] = molecular target: T6, Muscarinic acetylcholine receptor M2; assay: The nitro derivative RLH-033 shows significant selectivity for the [3H]-(=)-PENT site over muscarinic 2 in rat using [3H]QN as radioligand
D(2) dopamine receptor [20] = molecular target: T2, D(2) dopamine receptor; assay: The nitro derivative RLH-033 shows significant selectivity for the [3H]-(=)-PENT site over dopamine 2 in rat using [3H]SCH-23390 as radioligand
[21] = molecular target: T5, Muscarinic acetylcholine receptor M1; assay: Binding affinity was measured against muscarinic (M1) receptor in rat using [3H]pirenzepine as radioligand
[22] = molecular target: T6, Muscarinic acetylcholine receptor M2; assay: Binding affinity was measured against muscarinic (M2) receptor at 10 uM in rat using [3H]QN as radioligand
Opioid receptor [23] = molecular target: T7, Opioid receptor (Rattus norvegicus, UniProt P33533+P34975+P33535); assay: Binding affinity was measured against opioid receptor in rat using [3H]naloxone as radioligand
Glutamate NMDA receptor [24] = assay: Binding affinity was measured against phencyclidine (PCP) receptor in rat using [3H]TCP as radioligand
Opioid receptor [25] = molecular target: T7, Opioid receptor; assay: Binding affinity was measured as selectivity for sigma-1 site over opioid receptor in rat using [3H]naloxone as radioligand
Glutamate NMDA receptor [26] = assay: Binding affinity was measured as selectivity for sigma-1 site over phencyclidine (PCP) receptor in rat using [3H]TCP as radioligand

T1 sequence (P18901 whole entry): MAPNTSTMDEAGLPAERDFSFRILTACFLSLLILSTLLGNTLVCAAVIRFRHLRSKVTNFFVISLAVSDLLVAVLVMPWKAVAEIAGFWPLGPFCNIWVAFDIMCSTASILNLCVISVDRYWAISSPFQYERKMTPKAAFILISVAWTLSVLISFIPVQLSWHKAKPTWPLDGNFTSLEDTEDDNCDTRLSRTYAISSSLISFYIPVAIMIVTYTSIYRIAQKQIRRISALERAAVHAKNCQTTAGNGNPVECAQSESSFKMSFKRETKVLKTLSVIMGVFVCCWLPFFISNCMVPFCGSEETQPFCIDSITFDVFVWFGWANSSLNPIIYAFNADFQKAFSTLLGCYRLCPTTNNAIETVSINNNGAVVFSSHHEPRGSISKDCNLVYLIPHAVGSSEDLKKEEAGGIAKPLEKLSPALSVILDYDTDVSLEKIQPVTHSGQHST

For CCN(CC)CCOC(=O)C1(c2ccccc2)CCCC1, the Ki (D(1A) dopamine receptor [1]) was > 1000 nM, the Ki (D(2) dopamine receptor [2]) was > 500 nM and the inhibition [3] was 19%. For the same compound, the inhibition [4] was 11% and the Ki (Sigma 2 receptor [5]) was 658 nM.

O=C(OCCN1CCC(c2ccccc2)CC1)C1(c2ccc(Cl)cc2)CCCC1 showed a Ki (Sigma 2 receptor [6]) of 23.9 nM.

COc1ccc(C2(C(=O)OCCN3CCC(c4ccccc4)CC3)CCCC2)cc1 showed a Ki (Sigma 2 receptor [6]) of 31.8 nM.

In the case of O=C(OCCN1CCC(c2ccccc2)CC1)C1(c2ccc(I)cc2)CCCC1, the Ki [7] is reported as > 1000 nM, the Ki (D(2) dopamine receptor [8]) is reported as 55 nM and the inhibition [9] is reported as 25%. For the same compound, the inhibition [10] was 8% and the Ki (Sigma 2 receptor [6]) was 52 nM.

Compound O=C(OCCCN1CCC(c2ccccc2)CC1)C1(c2ccc(I)cc2)CCCC1 has a Ki (Sigma 2 receptor [6]) of 6.49 nM.

Work on COc1ccc(C2(C(=O)OCCCN3CCC(c4ccccc4)CC3)CCCC2)cc1 yielded a Ki [7] of 6000 nM, a Ki [11] of 1000 nM and a Ki (Sigma 2 receptor [6]) of 1.71 nM.

In the case of O=C(OCCN1CCN(c2ccccc2)CC1)C1(c2ccccc2)CCCC1, the Ki [11] is reported as > 500 nM, the inhibition [12] is reported as 7% and the inhibition [13] is reported as 98%. For the same compound, the Ki [14] was 1470 nM, the inhibition [9] was 43% and the inhibition [10] was 1%. It also gave a Ki (Sigma 2 receptor [6]) of 696 nM.

In the case of O=C(CCCN1CCC(O)(c2ccc(Cl)cc2)CC1)c1ccc(F)cc1, the inhibition [3] is reported as 25%.

O=C(OCCCN1CCC(c2ccccc2)CC1)C1(c2ccccc2)CCCC1 showed a Ki [7] of 10000 nM, a Ki [11] of 1200 nM and a Ki [14] of 170 nM. The Ki [15] was 670 nM and the Ki (Sigma 2 receptor [6]) was 1.17 nM.

O=C(OCCN1CCN(c2ccccc2)CC1)C1(c2ccc([N+](=O)[O-])cc2)CCCC1 gave a Ki [7] of 1000 nM, a Ki [11] of 500 nM and an inhibition [12] of 19%. The inhibition [9] was 25%, the inhibition [10] was 10% and the Ki (Sigma 2 receptor [6]) was 30.3 nM.

With O=C(OCCN1CCC(c2ccccc2)CC1)C1(c2ccc([N+](=O)[O-])cc2)CCCC1 the Ki [7] was 2900 nM, the Ki (D(1A) dopamine receptor [16]) was > 58000 nM and the Ki [11] was 350 nM. For the same compound, the inhibition [12] was 12%, the Ki [17] was 880 nM and the Ki [18] was > 17600 nM. The Ki [15] was 1710 nM, the Ki [19] was > 34200 nM and the inhibition [9] was 42%. The inhibition [10] was 7%, the Ki (Sigma 2 receptor [6]) was 3.93 nM and the Ki (D(2) dopamine receptor [20]) was > 7000 nM.

Work on O=C(OCCCN1CCC(c2ccccc2)CC1)C1(c2ccc([N+](=O)[O-])cc2)CCCC1 yielded a Ki (Sigma 2 receptor [6]) of 0.88 nM.

Work on O=C(OCCCCCCN1CCC(c2ccccc2)CC1)C1(c2ccccc2)CCCC1 yielded a Ki (Sigma 2 receptor [6]) of 1.88 nM.

In the case of CC(C)=CCN1CC[C@]2(C)c3cc(O)ccc3C[C@H]1[C@H]2C (single isomer, unassigned) [(+)-PENTAZOCINE], the Ki (D(1A) dopamine receptor [1]) is reported as > 5000 nM, the Ki (D(2) dopamine receptor [2]) is reported as > 5000 nM and the Ki [21] is reported as 225 nM. For the same compound, the Ki [22] was 525 nM, the Ki (Opioid receptor [23]) was 651 nM and the Ki (Glutamate NMDA receptor [24]) was 4190 nM.

O=C(OCCN1CCC(c2ccccc2)CC1)C1(c2ccccc2)CCCC1 showed a Ki [7] of 4900 nM, a Ki [11] of 1100 nM and an inhibition [12] of 15%. For the same compound, the inhibition [13] was 20%, the Ki [17] was 170 nM and the inhibition [9] was 63%. The inhibition [10] was 8% and the Ki (Sigma 2 receptor [6]) was 52.3 nM.

For N#Cc1ccc(C2(C(=O)OCCN3CCC(c4ccccc4)CC3)CCCC2)cc1, the Ki [7] was > 1000 nM, the Ki [11] was 195 nM and the Ki (Sigma 2 receptor [6]) was 26.8 nM.

With COc1ccc2c(c1)[C@]13CCCC[C@@H]1[C@H](C2)N(C)CC3 [DEXTROMETHORPHAN] the inhibition [3] was 2% and the Ki [22] was > 10000 nM.

Compound O=C(OCCCCCN1CCC(c2ccccc2)CC1)C1(c2ccccc2)CCCC1 has a Ki (Sigma 2 receptor [6]) of 1.05 nM.

With O=C(OCCCN1CCC(c2ccccc2)CC1)C1(c2ccc(Cl)cc2)CCCC1 the Ki (Sigma 2 receptor [6]) was 4.41 nM.

For O=C(OCCN1CCN(c2ccccc2)CC1)C1(c2ccc(I)cc2)CCCC1, the Ki [7] was 650 nM, the Ki [11] was 215 nM and the inhibition [9] was 25%. For the same compound, the inhibition [10] was 7% and the Ki (Sigma 2 receptor [6]) was 293 nM.

Compound O=C(OCCCCN1CCC(c2ccccc2)CC1)C1(c2ccccc2)CCCC1 has a Ki [7] of 3100 nM, a Ki [11] of 470 nM and a Ki (Sigma 2 receptor [6]) of 0.69 nM.

Work on O=C(OCCN1CCN(c2ccccc2)CC1)C1(c2ccc(Cl)cc2)CCCC1 yielded a Ki (Sigma 2 receptor [6]) of 763 nM.

With Cc1ccccc1NC(=N)Nc1ccccc1C the Ki [7] was > 5000 nM, the Ki [11] was > 5000 nM and the inhibition [12] was 0%. It also gave a Ki [14] of 744 nM, a Ki [15] of 2960 nM and a Ki (Opioid receptor [25]) of 3950 nM. For the same compound, the Ki (Glutamate NMDA receptor [26]) was 6690 nM.
